Data: ChEMBL document CHEMBL4414587 (J Med Chem, 2019)

How the values were obtained:
[1] = biological target: D(2) dopamine receptor (Homo sapiens, UniProt P14416); test: Displacement of [3H]N-methylspiperone from human D2L receptor expressed in HEK293 cell membranes measured after 60 mins by scintillation counting method
In short: (§1)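 Membranes from HEK293 cells stably expressing human D2L or D3 were used at 20 μg protein/well in EBSS buffer, pH 7.4, with 0.4 nM [3H]N-methylspiperone. Compounds were run as 10 half-log dilutions in triplicate for 1 h at rt, with nonspecific binding defined by 10 μM (+)-butaclamol. Reactions were filtered onto GF/B and counted by scintillation.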

[2] = organism: Homo sapiens; test: Selectivity ratio of Ki for displacement of [3H]N-methylspiperone from human D2L receptor expressed in HEK293 cell membranes to Ki for displacement of [3H]N-methylspiperone from human D3 receptor expressed in HEK293 cell membranes
[3] = biological target: T1, D(3) dopamine receptor (Homo sapiens, UniProt P35462); test: Displacement of [3H]N-methylspiperone from human D3 receptor expressed in HEK293 cell membranes measured after 60 mins by scintillation counting method; in short: as §1
T1 sequence (P35462 whole entry): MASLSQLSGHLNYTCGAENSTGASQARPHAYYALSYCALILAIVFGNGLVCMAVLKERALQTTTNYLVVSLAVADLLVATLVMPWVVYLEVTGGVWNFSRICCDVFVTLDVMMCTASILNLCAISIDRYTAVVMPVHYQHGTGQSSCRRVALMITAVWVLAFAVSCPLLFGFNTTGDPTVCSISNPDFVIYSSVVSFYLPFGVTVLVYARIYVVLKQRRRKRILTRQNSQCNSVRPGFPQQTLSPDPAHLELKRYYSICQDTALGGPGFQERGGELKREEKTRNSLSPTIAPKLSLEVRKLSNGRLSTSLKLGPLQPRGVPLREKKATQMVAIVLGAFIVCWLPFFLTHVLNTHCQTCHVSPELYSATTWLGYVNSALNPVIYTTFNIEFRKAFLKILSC

[4] = Metabolic stability in rat liver microsomes assessed as parent compound remaining at 10 uM measured after 60 mins in presence of NADPH regenerating system by LC/MS/MS analysis; type: ADME, Microsome; conditions: read-out: Stability
In short: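 Compound at 10 μM final was incubated with rat liver microsomes at 0.5 mg/mL in 100 mM potassium phosphate, pH 7.4, with an NADPH regenerating system. Buprenorphine served as positive control. Parent disappearance was followed by LC/MS/MS, and percent remaining was reported at 60 min. Reactions were run in triplicate.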

[5] = biological target: T1, D(3) dopamine receptor; test: Agonist activity at human D3 receptor expressed in CHO cells assessed as stimulation of quinpirole-induced mitogenesis; type: cell-based
[6] = biological target: T1, D(3) dopamine receptor; test: Agonist activity at human D3 receptor expressed in CHO cells assessed as stimulation of quinpirole-induced mitogenesis relative to control; type: cell-based; parameters: concentration or dose not given beside the values
[7] = Tmax in Long-Evans rat brain at 10 mg/kg, po measured up to 24 hrs by LC/MS/MS analysis; type: ADME, organism-based
[8] = Tmax in Long-Evans rat plasma at 10 mg/kg, po measured up to 24 hrs by LC/MS/MS analysis; type: ADME, organism-based
[9] = Cmax in Long-Evans rat brain at 10 mg/kg, po measured up to 24 hrs by LC/MS/MS analysis; type: ADME, organism-based; parameters: dose 10 mg/kg, route oral; conditions: in vivo
[10] = AUC (0 to t) in Long-Evans rat brain at 10 mg/kg, po measured up to 24 hrs by LC/MS/MS analysis; type: ADME, organism-based; conditions: in vivo
[11] = biological target: T2, 5-hydroxytryptamine receptor 1A (Homo sapiens) (UniProt P08908); test: Agonist activity at 5-HT1A receptor (unknown origin) assessed as stimulation of [35S]GTPgammaS binding relative to control; type: functional
T2 sequence (whole entry): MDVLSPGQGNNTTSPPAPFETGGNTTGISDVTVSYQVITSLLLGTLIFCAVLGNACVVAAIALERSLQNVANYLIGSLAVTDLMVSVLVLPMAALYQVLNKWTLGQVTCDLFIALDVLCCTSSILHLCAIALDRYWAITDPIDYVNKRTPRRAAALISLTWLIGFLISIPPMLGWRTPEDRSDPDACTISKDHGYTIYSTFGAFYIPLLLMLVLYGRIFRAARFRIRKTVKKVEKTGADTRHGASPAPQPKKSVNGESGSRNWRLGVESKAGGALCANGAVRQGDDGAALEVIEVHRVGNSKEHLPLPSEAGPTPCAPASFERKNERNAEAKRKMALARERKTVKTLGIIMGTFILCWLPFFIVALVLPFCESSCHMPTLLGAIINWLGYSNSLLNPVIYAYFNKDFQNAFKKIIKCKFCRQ

[12] = AUC (0 to t) in Long-Evans rat plasma at 10 mg/kg, po measured up to 24 hrs by LC/MS/MS analysis; type: ADME, organism-based; parameters: time < 24 hr, dose 10 mg/kg, route oral
[13] = Cmax in Long-Evans rat plasma at 10 mg/kg, po measured up to 24 hrs by LC/MS/MS analysis; type: ADME, organism-based; parameters: dose 10 mg/kg, route oral
[14] = biological target: T3, 5-hydroxytryptamine receptor 2C (Homo sapiens, UniProt P28335); test: Displacement of [125I] DOI from 5HT2C receptor (unknown origin)
T3 sequence (P28335 whole entry): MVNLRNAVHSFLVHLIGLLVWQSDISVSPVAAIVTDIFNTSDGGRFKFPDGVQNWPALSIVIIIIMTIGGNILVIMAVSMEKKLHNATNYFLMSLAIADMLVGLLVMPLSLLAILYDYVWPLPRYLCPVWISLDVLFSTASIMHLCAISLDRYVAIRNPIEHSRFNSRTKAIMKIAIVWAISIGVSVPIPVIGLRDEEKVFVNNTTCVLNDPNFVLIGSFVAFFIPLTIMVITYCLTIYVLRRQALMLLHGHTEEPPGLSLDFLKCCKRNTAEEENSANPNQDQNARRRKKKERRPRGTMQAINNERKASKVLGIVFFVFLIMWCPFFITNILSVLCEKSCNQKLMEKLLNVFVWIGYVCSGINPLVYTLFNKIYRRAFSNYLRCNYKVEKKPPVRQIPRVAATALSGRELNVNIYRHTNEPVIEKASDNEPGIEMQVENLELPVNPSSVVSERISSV

D(2) dopamine receptor, sequence (P14416 whole entry): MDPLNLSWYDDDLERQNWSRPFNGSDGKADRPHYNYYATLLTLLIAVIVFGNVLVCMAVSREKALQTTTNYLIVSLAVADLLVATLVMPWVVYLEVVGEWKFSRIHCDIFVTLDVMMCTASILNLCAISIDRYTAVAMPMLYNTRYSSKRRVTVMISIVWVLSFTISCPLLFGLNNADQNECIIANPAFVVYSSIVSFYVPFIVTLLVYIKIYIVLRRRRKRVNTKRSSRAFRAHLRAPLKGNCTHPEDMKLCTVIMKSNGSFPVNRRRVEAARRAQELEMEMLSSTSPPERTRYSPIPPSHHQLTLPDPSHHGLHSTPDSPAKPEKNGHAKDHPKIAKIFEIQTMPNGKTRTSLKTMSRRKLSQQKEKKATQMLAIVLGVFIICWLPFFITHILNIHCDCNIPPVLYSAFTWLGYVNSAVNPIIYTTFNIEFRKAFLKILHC

Compound	remaining at 1 h, 10 µM [4]	Activity [6]	Ratio Ki [2]	other results
CCc1cccc(N2CCN(CC(O)CCNC(=O)c3ccc4c(c3)OCO4)CC2)c1Cl (stereo not drawn)	–	–	140	Ki [1]: 0.424 µM; Ki [3]: 0.00302 µM
CCc1cc(Cl)c(OC)c(N2CCN(CC(O)CCNC(=O)c3cc4ccccc4[nH]3)CC2)c1 (racemic)	57 to 86%	–	–	–
CCc1cccc(N2CCN(C[C@@H](O)CCNC(=O)c3cc4ccccc4[nH]3)CC2)c1Cl	57 to 86%	–	–	Tmax [7]: 2 h; Tmax [8]: 2 h; Cmax [9]: 2670 to 3670 pmol/g; AUCt [10]: 16665 pmol·h/g; Activity [11]: 69%
CCc1cc(Cl)c(OC)c(N2CCN(CC(O)CCNC(=O)c3ccc4c(c3)OCO4)CC2)c1 (stereo not drawn)	–	–	15	–
CCc1cccc(N2CCN(C[C@H](F)CCNC(=O)c3cc4ccccc4[nH]3)CC2)c1Cl	57 to 70%	–	215	–
CCc1cccc(N2CCN(CC(F)CCNC(=O)c3cc4ccccc4[nH]3)CC2)c1Cl (racemic)	38%	5.4%	327	EC50 [5]: > 6.8 µM
CCc1cccc(N2CCN(CC(O)CCNC(=O)c3cc4ccccc4[nH]3)CC2)c1Cl (racemic)	57 to 86%	–	–	–
CCc1cccc(N2CCN(C[C@H](O)CCNC(=O)c3cc4ccccc4[nH]3)CC2)c1Cl	57 to 86%	–	–	Tmax [7]: 2 h; Cmax [13]: 291 to 306 nM; Tmax [8]: 2 h; Cmax [9]: 3850 pmol/g; AUCt [10]: 21600 pmol·h/g; Activity [11]: 74%
CCc1cc2c(cc1N1CCN(CC(O)CCNC(=O)c3cc4ccccc4o3)CC1)OCO2 (stereo not drawn)	–	–	61	–
CCc1cccc(N2CCN(C[C@@H](F)CCNC(=O)c3cc4ccccc4[nH]3)CC2)c1Cl	57 to 70%	–	1060	–

Second part, led by results:

remaining at 1 h, 10 µM [4]	Activity [6]	Compound	Ratio Ki [2]	other results
12%	5.1%	CCc1cc(Cl)c(OC)c(N2CCN(CC(F)CCNC(=O)c3cc4ccccc4o3)CC2)c1 (stereo not drawn)	108	EC50 [5]: > 4 µM
57 to 86%	17.7%	CCc1cc(Cl)c(OC)c(N2CCN(C[C@H](O)CCNC(=O)c3cc4ccccc4[nH]3)CC2)c1	–	Tmax [7]: 4 h; AUC(0-t) at 24 h [12]: 2.2 µM·h; Cmax [9]: 1796.6 pmol/g; AUCt [10]: 8412 pmol·h/g
57 to 70%	–	CCc1cc(Cl)c(OC)c(N2CCN(C[C@@H](F)CCNC(=O)c3cc4ccccc4[nH]3)CC2)c1	535	–
57 to 70%	–	CCc1cc(Cl)c(OC)c(N2CCN(C[C@H](F)CCNC(=O)c3cc4ccccc4[nH]3)CC2)c1	1650	–
75%	2.7%	CCc1cc(Cl)c(OC)c(N2CCN(CC(F)CCNC(=O)c3cc4ccccc4[nH]3)CC2)c1 (racemic)	746	EC50 [5]: > 5.4 µM; Ki [14]: > 8.9 µM
57 to 86%	17%	CCc1cc(Cl)c(OC)c(N2CCN(C[C@@H](O)CCNC(=O)c3cc4ccccc4[nH]3)CC2)c1	–	Tmax [7]: 4 h; AUC(0-t) at 24 h [12]: 1.07 µM·h; Cmax [9]: 959.9 pmol/g; AUCt [10]: 4360 pmol·h/g
34%	15.5%	CCc1cccc(N2CCN(CC(F)CCNC(=O)c3cc4ccccc4o3)CC2)c1Cl (stereo not drawn)	134	EC50 [5]: > 7.5 µM; Activity [11]: 43%
